Results on 14 compounds are retold here after ChEMBL document CHEMBL1240469, “In vitro and in vivo studies on stilbene analogs as potential treatment agents for colon cancer” (Eur J Med Chem, 2010).

For orientation: IC50 means the point on the concentration scale where inhibition reaches its midpoint. Low readings indicate greater potency in that assay, high ones weaker potency in that assay.

One data set relates to Serum. The data set is described as follows: Drug level in SCID mouse serum at 10 mg/kg, ip by GC-MS analysis. It counts as ADME, organism-based. Details: dose 10 mg/kg, route intraperitoneal. Conditions: in vivo. In a few lines:
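Blood taken at autopsy from xenografted SCID mice after 3 weeks of daily i.p. dosing at 10 mg/kg. Serum (50 μL) was incubated with 1 M sodium acetate pH 5 for 60 min at 37 °C, extracted 3× with ethyl acetate, dried and redissolved. Analysed by GC-MS on a DB-5 column, with quantification against external-standard calibration curves at m/z 255, 298 or 270. Values given as mean ± std.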

A further data set concerns Caco-2. The data set can be described thus: Cytotoxicity against human Caco-2 cells after 3 days by [3H]thymidine incorporation assay. The format is functional, cell-based. In a few lines:
(§1)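 Cells kept in DMEM with 10% FBS at 37 °C, 5% CO2, then plated at 20,000 cells/well. Exposed to a range of concentrations for 3 days at 37 °C, final DMSO 0.1% or less, with DMSO controls. IC50 reported.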
On the technique in general: Dividing cells build labelled thymidine or BrdU into new DNA.

Data set [1] concerns HT-29. The data set is described as follows: Cytotoxicity against human HT-29 cells after 3 days by [3H]thymidine incorporation assay. It counts as functional, cell-based. In a few lines:
as §1

A further data set relates to Mus musculus. The data set is described as follows: Toxicity in SCID mouse assessed as effect on body weight at 10 mg/kg, ip qd for 3 weeks (reference value: 20.4 +/- 0.4 g). The format is organism-based. Also on record: dose 10 mg/kg, route intraperitoneal. Conditions: in vivo, 504 h.
Data set [2] relates to HT-29. The data set can be described thus: Antitumor activity against human HT-29 cells xenografted in SCID mouse assessed as reduction tumor weight at 10 mg/kg, ip qd for 3 weeks (reference value: 0.72 +/- 0.1 g). It counts as functional. Conditions: route intraperitoneal. On the technique in general: In xenograft studies the graft and the host belong to different species.

The subject of data set [3] is HT-29. The data set can be described thus: Antitumor activity against human HT-29 cells xenografted in SCID mouse assessed as reduction tumor volume at 10 mg/kg, ip qd for 3 weeks (reference value: 1087 +/- 138.9 mm'3). The format is functional. Particulars: route intraperitoneal.
The subject of data set [4] is HT-29. The data set can be described thus: Up-regulation of p27 expression level in human HT-29 cells by immunohistochemistry analysis. The format is functional, cell-based. In short, it runs like this: (§2)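 Paraffin sections of xenograft tumors, 4 μm thick, incubated overnight with anti-PCNA (1:1000) or anti-p27 (1:50), then biotinylated secondary, avidin-biotin peroxidase and diaminobenzidine, with hematoxylin counterstain. Five random fields per slide were imaged at 400×. PCNA was reported as labeling index (positive cells/total ×100, averaged per tumor); p27 as integrated optical density averaged per tumor and per group; ± SE.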

For data set [5], the system named is HT-29. The data set can be described thus: Reduction of proliferating cell nuclear antigen level in human HT-29 cells by Western blotting. It counts as functional, cell-based. In short, it runs like this:
(§3)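 Xenograft tumors from treated SCID mice were homogenized in lysis buffer and pooled by group. Primary antibodies (PCNA or p27) were applied overnight at 4 °C, followed by HRP secondary for 1 h. Bands detected by chemiluminescence, with β-actin as loading control.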
For orientation: A western blot detects proteins with antibodies after separation by electrophoresis.

In data set [6] the test system is HT-29. The data set is described as follows: Induction of apoptosis in human HT-29 cells assessed as PARP cleavage. It counts as functional, cell-based.
Data set [7] has as its system HT-29. The data set is described as follows: Induction of apoptosis in human HT-29 cells assessed as caspase3 activity. The format is functional, cell-based.
Data set [8] relates to HT-29. The data set is described as follows: Up-regulation of p27 expression level in human HT-29 cells by Western blotting. It counts as functional, cell-based. In short, it runs like this:
as §3

For data set [9], the system named is HT-29. The data set can be described thus: Reduction of proliferating cell nuclear antigen level in human HT-29 cells by immunohistochemistry analysis. It counts as functional, cell-based. In a few lines: as §2

Calls of active or inactive are those of the source. The rule behind the calls is not given here. A value given as a limit tells only on which side of the number the result lay.

Take `COc1cc(/C=C\c2ccc(N)cc2)cc(OC)c1`: the Drug uptake in the data set with Serum worked out at 109.1 ng/mL.

Consider `COc1cc(/C=C/c2ccc(S)cc2)cc(OC)c1`, for which the concentration for half-maximal inhibition (IC50) with Caco-2 and with HT-29 [1] was above 10 µM in each case.

Compound `COC(=O)c1ccc(/C=C\c2cc(OC)cc(OC)c2)cc1` displayed a Drug uptake in the data set with Serum of 18.8 ng/mL.

Take `COc1cc(/C=C/c2ccc(OC3OC(CO)C(O)C(O)C3O)cc2)cc(OC)c1` (stereo not drawn): the 50% inhibitory concentration (IC50) with Caco-2 and in the data set with HT-29 [1] was above 10 µM each time.

`COc1cc(/C=C/c2ccc(F)cc2)cc(OC)c1`: the IC50 with Caco-2 and with HT-29 [1] was above 10 µM in each case.

Turning to `COc1ccc(/C=C\c2cc(O)cc(O)c2)cc1`, the 50% inhibitory concentration (IC50) in the data set with Caco-2 and in the data set with HT-29 [1] was above 30 µM each time.

With `COc1cc(/C=C/c2ccc(N)cc2)cc(OC)c1`, the Drug uptake in the data set on Serum turned out to be 99 ng/mL.

`COc1cc(/C=C\c2ccc(F)cc2)cc(OC)c1`: the IC50 in the data set with Caco-2 and with HT-29 [1] was above 10 µM in each case.

The compound `COC(=O)c1ccc(/C=C/c2cc(OC)cc(OC)c2)cc1` showed a Drug uptake in the data set with Serum of 54.6 ng/mL.

For the compound `COc1cc(O)cc(/C=C/c2ccc(O)cc2)c1`, the IC50 in the data set on Caco-2 came to 19.2 µM; in the data set with HT-29 [1] it was 33.5 µM.

With `COc1ccc(/C=C\c2cc(OC)cc(OC)c2)cc1` [8Z-3,4',5-TRIMETHOXYSTILBENE], the IC50 in the data set on Caco-2 is 0.08 µM; in the data set with HT-29 [1] it was 0.04 µM. The Activity in the data set with Mus musculus worked out at 19.8 g; in the data set on HT-29 [2] it was 0.61 g; with HT-29 [3], 1023.6 mm3. In the data set on Serum, this compound had a Drug uptake of 15.5 ng/mL.

For `COc1cc(/C=C/c2ccc(O)cc2)cc(OC)c1` [PTEROSTILBENE], the IC50 with Caco-2 is 14.5 µM; in the data set with HT-29 [1] it was 23.8 µM.

As for `COc1ccc(/C=C/c2cc(O)cc(O)c2)cc1` [RESVERATROL 4'-METHYL ETHER], the IC50 was above 30 µM in the data set on Caco-2 and 24.5 µM in the data set with HT-29 [1].

Regarding `COc1ccc(/C=C/c2cc(OC)cc(OC)c2)cc1` [TRISMETHOXYRESVERATROL], the concentration for half-maximal inhibition (IC50) in the data set with Caco-2 is 12 µM; in the data set with HT-29 [1], 16.1 µM. The Activity in the data set on Mus musculus stood at 19.5 g; with HT-29 [2], 0.57 g; in the data set on HT-29 [3], 590.3 mm3. Further, the outcome in the data set with HT-29 [4], in the data set on HT-29 [5], in the data set on HT-29 [8] and with HT-29 [9] was Active. The result in the data set with HT-29 [6] and in the data set on HT-29 [7] was inactive. Further, the Drug uptake in the data set with Serum worked out at 69.9 ng/mL.
